Where two headings read alike, the source gives them in different places.
Legend:
in vivo [1] = settings: male, B6C3F1/N, mouse; for half-life: Free Elimination half-life
[2] = Stability in dosed-feed formulations; format: physicochemical; settings: up to 42 d, RE ≤ ± 10% of day 0 value
[3] = format: in vivo, rat; settings: male rats; for group mean daily body weight gain: 7 d; for average daily feed consumption: 7 d exposure; for survival: all exposure groups, 7 d via feed
[4] = format: in vivo, rat; settings: male rats, dose-normalized
Outline: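 Male rats (272–308 g, 8–9 weeks), singly caged, received dosed feed ad libitum at 338, 1125 or 3750 ppm for 7 days. Control feed followed, with plasma sampled up to 24 h. Free and deconjugated total test compound were measured by LC-MS/MS. Cmax and AUC came from an extravascular model and were normalized to the daily dose (food consumption, concentration, body weight). Gavage values were taken from earlier single-dose work.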

[5] = format: in vivo, mouse; settings: male mice; for group mean daily body weight gain: 7 d; for average daily feed consumption: 7 d exposure; for survival: all exposure groups, 7 d via feed
[6] = male rats, ref Waidyanatha et al., cited from earlier work
in vivo [7] = settings: male; for half-life: po, Free Elimination half-life
[8] = gavage 34 mg/kg vs feed 23.4 mg/kg
[9] = gavage 110 mg/kg vs feed 70.5 mg/kg
[10] = gavage 340 mg/kg vs feed 193 mg/kg
[11] = Hsd:Sprague Dawley SD (rat), B6C3F1/N (mouse)

Oc1ccc(C(c2ccc(O)cc2)(C(F)(F)F)C(F)(F)F)cc1 [BPAF, 2,2-bis(4-hydroxyphenyl)perfluoropropane]
Total plasma elimination half-lives, range over exposure concentrations (in vivo [1]): 3.49 to 4.18 h
half-life (in vivo [1]; po): 6.66 h
stability in feed formulations stored at refrigerated temperature [2]: confirmed
group mean daily body weight gain ([3]; 338 ppm via feed): 3.38 ± 3.37 g
average daily feed consumption ([3]; 338 ppm): 69.2 ± 5.8 g/kg bw/d
group mean daily body weight gain ([3]; 1125 ppm via feed): 2.12 ± 3.68 g
average daily feed consumption ([3]; 1125 ppm): 61.0 ± 11.7 g/kg bw/d
group mean daily body weight gain ([3]; 3750 ppm via feed): −0.4 ± 2.3
average daily feed consumption ([3]; 3750 ppm): 51.5 ± 20.5 g/kg bw/d
survival [3]: All animals survived until the end of the study
Ratio (Gavage/Feed) AUC [4, 8]: 2.3
Ratio (Gavage/Feed) Cmax [4, 8]: 3.9
Ratio (Gavage/Feed) AUC [4, 9]: 1.6
Ratio (Gavage/Feed) Cmax [4, 9]: 2.2
Ratio (Gavage/Feed) AUC [4, 10]: 3.7
Ratio (Gavage/Feed) Cmax [4, 10]: 4.9
group mean daily body weight gain ([5]; 338 ppm via feed): 0.3 ± 0.5 g
average daily feed consumption ([5]; 338 ppm): 207 ± 68 g/kg bw/d
group mean daily body weight gain ([5]; 1125 ppm via feed): 0.1 ± 0.6 g
average daily feed consumption ([5]; 1125 ppm): 211 ± 68 g/kg bw/d
group mean daily body weight gain ([5]; 3750 ppm via feed): 0.1 ± 0.7 g
feed consumption, fold higher than pre-study control food consumption ([5]; 3750 ppm, probably due to high spillage rate): 1.7 fold
survival [5]: All animals survived until the end of the study
Gavage AUC/D ([6]; single gavage 34 mg/kg, 2019): 11.7 (h*ng/mL)/(mg/kg)
Gavage Cmax/D ([6]; single gavage 34 mg/kg, 2019): 1.79 (ng/mL)/(mg/kg)
Gavage AUC/D ([6]; single gavage 110 mg/kg, 2019): 11.2 (h*ng/mL)/(mg/kg)
Gavage Cmax/D ([6]; single gavage 110 mg/kg, 2019): 1.29 (ng/mL)/(mg/kg)
Gavage AUC/D ([6]; single gavage 340 mg/kg, 2019): 14.2 (h*ng/mL)/(mg/kg)
Gavage Cmax/D ([6]; single gavage 340 mg/kg, 2019): 1.62 (ng/mL)/(mg/kg)
Total plasma elimination half-lives, fold longer in rats compared to mice (in vivo [7]; [11]): 2-3 fold
Total Elimination half-life (in vivo [7]; Hsd:Sprague Dawley SD, rat): 13.3 h
half-life (in vivo [7]; Hsd:Sprague Dawley SD, rat): 7.1 h

O=S(=O)(c1ccc(O)cc1)c1ccc(O)cc1 [BPS, 4,4’-sulfonyldiphenol]
Total plasma elimination half-lives, range over exposure concentrations (in vivo [1]): 6.11 to 7.89 h
Free Elimination half-life (in vivo [1]; po): 6.82 h
half-life (in vivo [1]; po): 6.11 h
stability in feed formulations stored at refrigerated temperature [2]: confirmed
group mean daily body weight gain ([3]; 338 ppm via feed): 3.7 ± 4.4 g
average daily feed consumption ([3]; 338 ppm): 68 ± 2.5 g/kg bw/d
group mean daily body weight gain ([3]; 1125 ppm via feed): 3.7 ± 2.7 g
average daily feed consumption ([3]; 1125 ppm): 68 ± 3.5 g/kg bw/d
group mean daily body weight gain ([3]; 3375 ppm via feed): 2.6 ± 5.9 g
average daily feed consumption ([3]; 3375 ppm): 62 ± 5.1 g/kg bw/d
survival [3]: All animals survived until the end of the study
group mean daily body weight gain ([5]; 338 ppm via feed): 0.1 ± 0.4 g
average daily feed consumption ([5]; 338 ppm): 389 ± 85 g/kg bw/d
group mean daily body weight gain ([5]; 1125 ppm via feed): 0.1 ± 0.3 g
average daily feed consumption ([5]; 1125 ppm): 381 ± 61 g/kg bw/d
group mean daily body weight gain ([5]; 3375 ppm via feed): 0.1 ± 0.3 g
average daily feed consumption ([5]; 3375 ppm): 348 ± 131 g/kg bw/d
survival [5]: All animals survived until the end of the study
Gavage Cmax/D ([6]; single gavage 34 mg/kg, 2020): 9.2 (ng/mL)/(mg/kg)
Gavage Cmax/D ([6]; single gavage 340 mg/kg, 2020): 9.5 (ng/mL)/(mg/kg)
Free and total Cmax, difference between rats and mice (in vivo [7]; [11]): ≤ 2 fold
Free and total plasma elimination half-lives, difference between rats and mice (in vivo [7]; [11]): ≤ 2 fold
half-life (in vivo [7]; Hsd:Sprague Dawley SD, rat): 4.82 h
